# Data taken from publication PMC6198128 (Redox Biology, 2018).
# How the values were obtained:
# [1] = tested on: SCC-9 (human oral squamous cell carcinoma); assay: Alamar blue cytotoxicity assay, SCC-9; format: cell-based
# [2] = tested on: HCT116 (human colon carcinoma); assay: Alamar blue cytotoxicity assay, HCT116; format: cell-based
# B16-F10 (mouse melanoma) = assay: Alamar blue cytotoxicity assay, B16-F10; format: cell-based
# [3] = tested on: HL-60 (human promyelocytic leukemia); assay: Alamar blue cytotoxicity assay, HL-60; format: cell-based
# [4] = tested on: HSC-3 (human oral squamous cell carcinoma); assay: Alamar blue cytotoxicity assay, HSC-3; format: cell-based
# [5] = tested on: MCF-7 (human breast carcinoma); assay: Alamar blue cytotoxicity assay, MCF-7; format: cell-based
# [6] = tested on: HepG2 (human hepatocellular carcinoma); assay: Alamar blue cytotoxicity assay, HepG2; format: cell-based
# calf thymus DNA (ctDNA) = assay: DNA intercalation assay; format: binding; settings: cell-free, 15 µg/mL ctDNA, 1.5 µM ethidium bromide; complex 5, 10 and 20 µM; doxorubicin 10 µM
# How it was run: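 Ethidium bromide displacement from calf thymus DNA in saline: 15 µg/mL ctDNA, 1.5 µM ethidium bromide, test compound at 5, 10 and 20 µM. Vehicle (0.1% DMSO) was the negative control and doxorubicin (10 µM) the positive control. Fluorescence was read at excitation 320 nm and emission 600 nm. Lower fluorescence was taken as intercalation.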
# ROS in HL-60 cells = assay: Intracellular reactive oxygen species levels; format: cell-based, human; settings: HL-60, DCFH-DA, 1 h
# How it was run: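 Intracellular ROS in HL-60 cells was measured with 2′,7′-dichlorofluorescin diacetate after 1 and 3 h exposure to test compound. Fluorescence was read by flow cytometry, recording 10^4 events per sample with cellular debris omitted. Vehicle served as negative control; results are mean ± S.E.M., compared by ANOVA and Student–Newman–Keuls test.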
# HL-60 cells [7] = assay: Morphological analysis; format: cell-based, human; settings: 24 and 48 h, DOX 2 µM, OXA 2.5 µM
# How it was run: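 HL-60 cells were treated for 24 and 48 h, then stained with May-Grunwald-Giemsa and examined by light microscopy. In parallel, forward and side light scatter were quantified by flow cytometry, recording 10^4 events per sample with debris excluded. Vehicle was the negative control, with doxorubicin and oxaliplatin as positive controls.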
# HL-60 cells [8] = assay: Mitochondrial transmembrane potential; format: cell-based, human; settings: HL-60, rhodamine 123, 24 h, p < 0.05; DOX 2 µM, OXA 2.5 µM
# How it was run: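 HL-60 cells were grown in RPMI-1640 with 10% FBS, 2 mM L-glutamine and 50 µg/mL gentamycin at 37 °C, 5% CO2. After treatment, cells were loaded with rhodamine 123 (5 µg/mL) for 15 min at 37 °C in the dark and washed in saline.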
# [9] = tested on: PBMC (human peripheral blood mononuclear cells); assay: Alamar blue cytotoxicity assay, PBMC; format: cell-based; settings: read-out: IC50 in µM; PBMC non-cancer cells, alamar blue, 72 h
# [10] = Time-dependent 31P{1H} NMR stability in DMSO solution; format: physicochemical
# HL-60 cells [11] = assay: Internucleosomal DNA fragmentation and cell cycle distribution; format: cell-based, human
# How it was run: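 After 24 or 48 h treatment, HL-60 cells were permeabilized and stained with propidium iodide, and DNA content was measured by flow cytometry. 10^4 events were recorded per sample with debris excluded. Sub-G0/G1 was taken as internucleosomal DNA fragmentation, alongside G0/G1, S and G2/M fractions. Doxorubicin and oxaliplatin were positive controls; ANOVA with Student–Newman–Keuls test.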
# [12] = tested on: K-562 (human chronic myelogenous leukemia); assay: Alamar blue cytotoxicity assay, K-562; format: cell-based
# HL-60 cells [13] = format: cell-based, human; settings: HL-60, 24 and 48 h, p < 0.05; DOX 2 µM, OXA 2.5 µM
# [14] = HL-60, 1 µM, 24 h of incubation
# [15] = HL-60, 1 µM, 48 h of incubation
# [16] = HL-60, 2 µM, 24 h of incubation
# [17] = HL-60, 2 µM, 48 h of incubation
# [18] = HL-60, 4 µM, 24 h of incubation
# [19] = HL-60, 4 µM, 48 h of incubation
substance,measurement,setting,value
cis-[PtCl(PIP-OH)(PPh3)2]PF6 [CPP],more potent than PIP-OH,"[1]; SCC-9, ratio of IC50",3.8 fold
same,more potent than piplartine,"[1]; SCC-9, ratio of IC50",2.7 fold
same,IC50,"[1]; read-out: IC50 in µM, SCC-9, alamar blue, 72 h",6.2 µM
same,more potent than PIP-OH,"[2]; HCT116, ratio of IC50",2.4 fold
same,more potent than piplartine,"[2]; HCT116, ratio of IC50",1.1 fold
same,IC50,"[2]; read-out: IC50 in µM, HCT116, alamar blue, 72 h",4.8 µM
same,more potent than PIP-OH,"B16-F10 (mouse melanoma); B16-F10, ratio of IC50",56.9 fold
same,more potent than piplartine,"B16-F10 (mouse melanoma); B16-F10, ratio of IC50",9.6 fold
same,IC50,"B16-F10 (mouse melanoma); read-out: IC50 in µM, B16-F10, alamar blue, 72 h",1.1 µM
same,more potent than PIP-OH,"[3]; HL-60, ratio of IC50",4.5 fold
same,more potent than piplartine,"[3]; HL-60, ratio of IC50",7.4 fold
same,IC50,"[3]; read-out: IC50 in µM, HL-60, alamar blue, 72 h",1.9 µM
same,more potent than PIP-OH,"[4]; HSC-3, ratio of IC50",1.7 fold
same,more potent than piplartine,"[4]; HSC-3, ratio of IC50",14.1 fold
same,IC50,"[4]; read-out: IC50 in µM, HSC-3, alamar blue, 72 h",1 µM
same,more potent than PIP-OH,"[5]; MCF-7, ratio of IC50",3.6 fold
same,more potent than piplartine,"[5]; MCF-7, ratio of IC50",1.5 fold
same,IC50,"[5]; read-out: IC50 in µM, MCF-7, alamar blue, 72 h",6.8 µM
same,more potent than piplartine,"[6]; HepG2, ratio of IC50",1.4 fold
same,IC50,"[6]; read-out: IC50 in µM, HepG2, alamar blue, 72 h",4.4 µM
same,ethidium bromide fluorescence (displacement from ctDNA),calf thymus DNA (ctDNA),did not reduce the ethidium bromide fluorescence
same,ROS levels,ROS in HL-60 cells,caused increasing in the ROS levels
same,cell morphology,"HL-60 cells [7]; HL-60, May-Grunwald-Giemsa","reduction in the cell volume, chromatin condensation and fragmentation of the nuclei"
same,forward light scatter (FSC),"HL-60 cells [7]; HL-60, flow cytometry",decrease in FSC
same,side scatter (SCC),"HL-60 cells [7]; HL-60, flow cytometry",transient increase in SCC
same,mitochondrial transmembrane potential,HL-60 cells [8],induced loss of the mitochondrial transmembrane potential
same,IC50,[9],10.3 µM
same,stability in solution (31P{1H} NMR),[10]; after 1 h of incubation,significant dissociation of PIP-OH ligand from the metal complex
same,stability in solution (31P{1H} NMR),[10]; after 48 h,most the PIP-OH was dissociated from the metal complex
same,DNA content (%) G0/G1,HL-60 cells [11]; [14],32.0 ± 5.4 %
same,DNA content (%) G2/M,HL-60 cells [11]; [14],13.2 ± 2.9%
same,DNA content (%) S,HL-60 cells [11]; [14],10.5 ± 1.8%
same,DNA content (%) Sub-G0/G1,HL-60 cells [11]; [14],25.0 ± 1.6 %
same,DNA content (%) G0/G1,HL-60 cells [11]; [15],49.7 ± 2.2%
same,DNA content (%) G2/M,HL-60 cells [11]; [15],14.5 ± 0.9%
same,DNA content (%) S,HL-60 cells [11]; [15],12.3 ± 1.6%
same,DNA content (%) Sub-G0/G1,HL-60 cells [11]; [15],19.8 ± 1.4 %
same,DNA content (%) G0/G1,HL-60 cells [11]; [16],34.3 ± 2.9 %
same,DNA content (%) G2/M,HL-60 cells [11]; [16],15.0 ± 2.5%
same,DNA content (%) S,HL-60 cells [11]; [16],10.3 ± 1.1%
same,DNA content (%) Sub-G0/G1,HL-60 cells [11]; [16],29.2 ± 0.9 %
same,DNA content (%) G0/G1,HL-60 cells [11]; [17],48.5 ± 3.1%
same,DNA content (%) G2/M,HL-60 cells [11]; [17],14.1 ± 1.5%
same,DNA content (%) S,HL-60 cells [11]; [17],14.3 ± 0.8%
same,DNA content (%) Sub-G0/G1,HL-60 cells [11]; [17],25.8 ± 3.8 %
same,DNA content (%) G0/G1,HL-60 cells [11]; [18],26.7 ± 4.6 %
same,DNA content (%) G2/M,HL-60 cells [11]; [18],15.3 ± 2.6%
same,DNA content (%) S,HL-60 cells [11]; [18],10.1 ± 1.4%
same,DNA content (%) Sub-G0/G1,HL-60 cells [11]; [18],26.2 ± 4.1 %
same,DNA content (%) G0/G1,HL-60 cells [11]; [19],41.9 ± 8.6%
same,DNA content (%) G2/M,HL-60 cells [11]; [19],12.8 ± 2.8%
same,DNA content (%) S,HL-60 cells [11]; [19],8.0 ± 2.0 %
same,DNA content (%) Sub-G0/G1,HL-60 cells [11]; [19],27.3 ± 7.0 %
same,more potent than PIP-OH,"[12]; K-562, ratio of IC50",21.1 fold
same,more potent than piplartine,"[12]; K-562, ratio of IC50",16.9 fold
same,IC50,"[12]; read-out: IC50 in µM, K-562, alamar blue, 72 h",1.1 µM
same,apoptotic cells (annexin V-FITC/PI),HL-60 cells [13],increasing in apoptotic cells with more pronounced effect after 48 h
